Results taken from ChEMBL document CHEMBL1142410, “Stagonolides B-F, nonenolides produced by Stagonospora cirsii, a potential mycoherbicide of Cirsium arvense” (J Nat Prod, 2008).

How the values were obtained:
Type in all cases: functional
Cirsium arvense = experiment: Phytotoxicity against Cirsium arvense at 1 mg/ml by leaf disk puncture assay
Summary of the method: (§1)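 Leaf disks wounded centrally with a needle, kept on moistened filter paper in closed boxes. Compound dissolved in MeOH, diluted with distilled water to 1 mg/mL final (2% v/v MeOH; MeOH-only control); 10 μL drop applied at the wound. Incubated 48 h under cycles of 8 h dark at 20 °C and 16 h light at 24 °C; necrotic area then measured.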

Sonchus arvensis = experiment: Phytotoxicity against Sonchus arvensis at 1 mg/ml by leaf disk puncture assay; summary of the method: as §1
Colpoda steinii = experiment: Phytotoxicity against Colpoda stenii at 0.05 mg/ml after 3 hrs; conditions: Colpoda steini, in the assay text read “Zootoxicity” for “Phytotoxicity”
Summary of the method: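 Dried Colpoda steinii culture (~5000 cells per mL) revived in Lozina-Lozinskogo medium, 24 h at 25 °C. Compound in 4% EtOH mixed 1:1 v/v with the suspension, 0.05 mg/mL final; 4% EtOH control. Immobile cells (%) counted over 3–180 min. Full immobilisation within 3 min scored as strong toxicity; loss of motility at ≥180 min scored as medium.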

Structure (SMILES)	Activity (Cirsium arvense)	Activity (Sonchus arvensis)	Activity (Colpoda steinii)
C[C@@H]1C[C@H](O)/C=C/[C@@H](O)CCC(=O)O1	Not toxic	Not toxic	Not toxic
CCC[C@H]1OC(=O)CC[C@@H](O)/C=C/[C@H](O)[C@@H]1O	Not toxic	Not toxic	
C[C@@H]1CC[C@@H](O)/C=C/C=C\C(=O)O1	Not toxic	Not toxic	
CCC[C@H]1OC(=O)CCC/C=C/C(=O)[C@@H]1O	Toxic	Toxic	Not toxic
C[C@@H]1C/C=C/[C@@H](O)CCCC(=O)O1	Not toxic	Not toxic	
C[C@@H]1OC(=O)CC[C@H](O)/C=C/[C@@H]2O[C@H]12	Not toxic	Not toxic	
